Source: ChEMBL document CHEMBL4433236, “Synthesis and structure activity relationships of a series of 4-amino-1H-pyrazoles as covalent inhibitors of CDK14” (Bioorg Med Chem Lett, 2019)
The source made the active and inactive calls. The rule behind the calls is not given here.

Tests used:
[1] = biological target: Cyclin-dependent kinase 14/Cyclin-Y (Homo sapiens, UniProt O94921); assay: Inhibition of recombinant GST-tagged human full length CDK14/cyclin Y (2 to end residues) preincubated for 30 mins by Lantha screen eu binding assay; assay type: protein-complex assay
In short: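 CDK14 binding was measured in a LanthaScreen binding assay. IC50 is the average of three replicates, reported ± standard error.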

[2] = biological target: T1, Cyclin-dependent kinase 14 (Homo sapiens, UniProt O94921); assay: Inhibition of FLAG-tagged CDK14 (unknown origin) expressed in human HEK293 cells assessed as blocking of CDK14 pulldown at 500 to 1000 nM incubated for 4 hrs by biotinylated JNK-IN- based pull down assay; assay type: cell-based
In short: (§1)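 Cells were treated with compound at various doses for 4 h and then lysed. Lysates were incubated with biotinylated JNK-IN-7 and captured on streptavidin-coated beads. CDK14 capture was detected by western blot.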

HCT-116 = assay: Antiproliferative activity against human HCT116 cells assessed as reduction in cell viability after 72 hrs by cell titer glo-based luminescence assay; assay type: functional; details: HCT-116, 72 h
[3] = biological target: T1, Cyclin-dependent kinase 14; assay: Inhibition of FLAG-tagged CDK14 (unknown origin) expressed in human HEK293 cells assessed as blocking of CDK14 pulldown incubated for 4 hrs by biotinylated JNK-IN- based pull down assay; assay type: cell-based; in short: as §1
CDK2/Cyclin-Y = CDK2/Cyclin-Y (Homo sapiens, UniProt P24941+Q8ND76); assay: Inhibition of recombinant NanoLuc-tagged CDK2/cyclin Y expressed in human HCT116 cells at 1 uM incubated for 20 to 24 hrs by NanoBRET assay; assay type: cell-based
[4] = biological target: Cyclin-dependent kinase 17 (Homo sapiens) (UniProt Q00537); assay: Inhibition of CDK17 in human HCT116 cells at 1 uM incubated for 4 hrs by KINATIV live cell profiling protocol based assay
In short: (§2)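 Cellular kinase selectivity was profiled on the KiNativ platform, with compounds tested at 1 μM.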

[5] = biological target: Cyclin-dependent kinase 16 (Homo sapiens) (UniProt Q00536); assay: Inhibition of CDK16 in human HCT116 cells at 1 uM incubated for 4 hrs by KINATIV live cell profiling protocol based assay; in short: as §2
[6] = biological target: Cyclin-dependent kinase 18 (Homo sapiens) (UniProt Q07002); assay: Inhibition of CDK18 in human HCT116 cells at 1 uM incubated for 4 hrs by KINATIV live cell profiling protocol based assay; in short: as §2
[7] = biological target: T1, Cyclin-dependent kinase 14; assay: Inhibition of FLAG-tagged CDK14 (unknown origin) expressed in human HEK293 cells assessed as blocking of CDK14 pulldown up to 1000 nM incubated for 4 hrs by biotinylated JNK-IN- based pull down assay; assay type: cell-based; in short: as §1

T1 sequence (O94921 whole entry): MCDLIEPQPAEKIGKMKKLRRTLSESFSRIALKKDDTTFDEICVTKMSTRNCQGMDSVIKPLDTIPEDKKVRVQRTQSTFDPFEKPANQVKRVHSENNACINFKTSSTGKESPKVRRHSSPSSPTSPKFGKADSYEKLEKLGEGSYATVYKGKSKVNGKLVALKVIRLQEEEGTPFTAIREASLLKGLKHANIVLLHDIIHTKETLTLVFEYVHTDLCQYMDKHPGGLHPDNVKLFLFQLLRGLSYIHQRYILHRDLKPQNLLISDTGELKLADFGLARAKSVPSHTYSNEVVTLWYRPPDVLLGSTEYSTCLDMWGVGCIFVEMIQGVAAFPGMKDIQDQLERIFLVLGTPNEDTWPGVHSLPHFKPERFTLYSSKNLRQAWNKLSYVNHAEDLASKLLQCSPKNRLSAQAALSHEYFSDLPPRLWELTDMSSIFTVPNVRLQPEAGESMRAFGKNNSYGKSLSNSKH
Chain of Cyclin-dependent kinase 14/Cyclin-Y (O94921 whole entry): as above
Chain of Cyclin-dependent kinase 14/Cyclin-Y (Q8ND76 whole entry, further chain): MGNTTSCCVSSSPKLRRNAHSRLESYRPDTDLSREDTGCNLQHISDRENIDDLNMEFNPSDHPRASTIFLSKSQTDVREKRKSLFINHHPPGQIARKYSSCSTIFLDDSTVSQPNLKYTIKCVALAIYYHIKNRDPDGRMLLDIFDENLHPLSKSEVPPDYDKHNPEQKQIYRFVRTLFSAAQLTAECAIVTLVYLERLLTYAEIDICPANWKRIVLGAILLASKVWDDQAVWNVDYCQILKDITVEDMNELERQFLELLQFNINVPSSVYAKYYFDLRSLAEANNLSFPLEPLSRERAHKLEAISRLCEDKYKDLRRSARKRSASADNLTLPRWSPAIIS
Chain of Cyclin-dependent kinase 17 (Homo sapiens) (Q00537 whole entry, looked up): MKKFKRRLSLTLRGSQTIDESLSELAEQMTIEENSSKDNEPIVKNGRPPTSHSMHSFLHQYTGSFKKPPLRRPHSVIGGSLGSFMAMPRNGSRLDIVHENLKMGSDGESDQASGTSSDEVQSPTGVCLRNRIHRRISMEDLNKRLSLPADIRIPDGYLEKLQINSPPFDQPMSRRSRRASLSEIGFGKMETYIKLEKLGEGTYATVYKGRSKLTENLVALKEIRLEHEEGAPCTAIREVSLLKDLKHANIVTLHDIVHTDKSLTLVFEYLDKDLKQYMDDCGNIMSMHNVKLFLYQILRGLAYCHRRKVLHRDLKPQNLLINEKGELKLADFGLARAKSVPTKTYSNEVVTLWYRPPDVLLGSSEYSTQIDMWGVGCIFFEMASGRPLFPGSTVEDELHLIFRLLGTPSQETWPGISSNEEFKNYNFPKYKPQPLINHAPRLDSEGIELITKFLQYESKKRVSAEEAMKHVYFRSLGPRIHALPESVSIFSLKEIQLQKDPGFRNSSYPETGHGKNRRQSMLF
Chain of Cyclin-dependent kinase 18 (Homo sapiens) (Q07002 whole entry): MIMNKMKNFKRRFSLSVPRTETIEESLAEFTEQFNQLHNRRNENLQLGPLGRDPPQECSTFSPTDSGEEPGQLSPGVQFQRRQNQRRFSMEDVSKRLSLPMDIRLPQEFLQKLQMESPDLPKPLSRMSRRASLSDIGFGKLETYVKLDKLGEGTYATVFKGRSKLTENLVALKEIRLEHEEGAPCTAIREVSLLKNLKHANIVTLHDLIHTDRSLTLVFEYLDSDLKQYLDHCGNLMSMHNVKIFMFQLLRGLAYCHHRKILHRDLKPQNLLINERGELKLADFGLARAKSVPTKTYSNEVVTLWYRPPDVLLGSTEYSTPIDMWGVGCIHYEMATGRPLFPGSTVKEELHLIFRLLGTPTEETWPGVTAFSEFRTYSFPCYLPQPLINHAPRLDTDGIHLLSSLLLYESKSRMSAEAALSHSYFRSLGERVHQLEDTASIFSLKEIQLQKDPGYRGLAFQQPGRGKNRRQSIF
Chain of Cyclin-dependent kinase 16 (Homo sapiens) (Q00536 whole entry): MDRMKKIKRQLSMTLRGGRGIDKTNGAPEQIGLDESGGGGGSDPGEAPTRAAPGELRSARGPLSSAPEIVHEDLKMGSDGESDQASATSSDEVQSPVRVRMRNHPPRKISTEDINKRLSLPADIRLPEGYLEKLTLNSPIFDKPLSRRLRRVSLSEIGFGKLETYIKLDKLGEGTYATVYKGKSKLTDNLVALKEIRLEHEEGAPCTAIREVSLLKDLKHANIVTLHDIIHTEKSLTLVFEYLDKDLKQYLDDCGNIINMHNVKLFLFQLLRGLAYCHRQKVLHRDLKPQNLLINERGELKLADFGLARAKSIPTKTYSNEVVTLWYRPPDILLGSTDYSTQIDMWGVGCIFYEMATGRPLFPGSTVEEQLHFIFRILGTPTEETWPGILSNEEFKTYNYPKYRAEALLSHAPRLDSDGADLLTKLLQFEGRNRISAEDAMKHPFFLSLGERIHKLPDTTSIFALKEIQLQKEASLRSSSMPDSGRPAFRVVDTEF

Row | IC50 [1] [nM] | IC50 (HCT-116) [nM] | IC50 [3] [nM] | SMILES | other results
1 | 45 | 32 |  | C=CC(=O)Nc1cccc(C(=O)N2CCC(NC(=O)c3n[nH]cc3NC(=O)c3c(Cl)cccc3Cl)CC2)c1 | inhibition [2]: Active
2 | 3 | 440 | 1000 | CN(C)C/C=C/C(=O)Nc1cccc(S(=O)(=O)N2CCC(NC(=O)c3n[nH]cc3NC(=O)c3ccccc3)CC2)c1 | 
3 | > 1000 | 320 |  | Cc1cc(NC(=O)c2cccc(NC(=O)/C=C/CN(C)C)c2)ccc1NC(=O)c1n[nH]cc1NC(=O)c1c(Cl)cccc1Cl | 
4 |  | 38 | 1000 | CN(C)C/C=C/C(=O)Nc1cccc(C(=O)Nc2ccc(NC(=O)c3n[nH]cc3NC(=O)c3c(Cl)cccc3Cl)cc2)c1 | inhibition [2]: Active
5 | 41 | > 10000 | > 1000 | CN(C)CC/C=C/C(=O)Nc1ccc(S(=O)(=O)N2CC[C@@H](NC(=O)c3n[nH]cc3NC(=O)c3c(Cl)cccc3Cl)C2)cc1 | inhibition [7]: Active
6 | > 1000 |  |  | C=CC(=O)Nc1cccc(C(=O)Nc2ccc(NC(=O)c3n[nH]cc3NC(=O)c3c(Cl)cccc3Cl)c(C)c2)c1 | 

Row | SMILES | IC50 [1] [nM] | IC50 (HCT-116) [nM] | IC50 [3] [nM] | other results
7 | CN(C)C/C=C/C(=O)Nc1cccc(S(=O)(=O)N2CCC(NC(=O)c3n[nH]cc3NC(=O)c3c(Cl)cc(Cl)cc3Cl)CC2)c1 |  | 1140 to 5900 |  | IC50 (CDK2/Cyclin-Y): 256 nM; inhibition [4]: > 75%; inhibition [5]: > 90%; inhibition [6]: > 75%
